SENP8 block-1 – inhibitors of human SENP8 protease. 330,000 tested, 1.2% active. Q96LD8. purified SENP8, Z-RLRGG-aminoluciferin cleavage, luminescence. AID 2540. inhibition, % at 10 µM; in the data active = inhibition above about 50%
Target sequence (Q96LD8 whole entry, looked up): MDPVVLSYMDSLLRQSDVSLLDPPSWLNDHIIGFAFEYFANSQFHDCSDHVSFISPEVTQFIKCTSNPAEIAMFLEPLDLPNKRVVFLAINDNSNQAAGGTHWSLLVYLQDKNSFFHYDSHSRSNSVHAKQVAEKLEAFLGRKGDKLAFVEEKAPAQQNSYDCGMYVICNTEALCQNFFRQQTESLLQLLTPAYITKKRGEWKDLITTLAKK
SENP6 inh – blocks the human protease SENP6 | Q9GZR1 | Recombinant SENP6 catalytic domain, aminoluciferin luminescence | inhibition, % at 10 µM | 330,000 tested, 1.8% active;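 active = inhibition above about 50% at the single tested dose, limit read from the data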;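 also: plate controls were DMSO wells with enzyme for no effect and DMSO wells lacking enzyme for full effect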
SENP7 block – SENP7 protease inhibition. Q9BQF6. recombinant SENP7, Z-RLRGG-aminoluciferin luminescence, 40 min. inhibition, % at 5 µM. 330,000 tested, 1.5% active. AID 434973;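 active = inhibition above about 50% at the single test dose, limit read from the data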;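 also: plate controls were DMSO with enzyme for no effect and no enzyme buffer wells for full effect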
SENP1 FRET inh – SENP1 (human) catalytic domain inhibition; Q9P0U3; recombinant SENP1 catalytic domain, CyPet-SUMO1-YPet FRET cleavage; inhibition, % at 10 µM; 360,000 tested, 0.21% active;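 active = inhibition at least 30% at 10 µM, raw YFP signal under a set limit, fluorescence ratio 0.5 to 1.5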;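 also: 0% = enzyme with DMSO and 100% = no enzyme wells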
Target sequence (Q9P0U3 419-644 limits assumed): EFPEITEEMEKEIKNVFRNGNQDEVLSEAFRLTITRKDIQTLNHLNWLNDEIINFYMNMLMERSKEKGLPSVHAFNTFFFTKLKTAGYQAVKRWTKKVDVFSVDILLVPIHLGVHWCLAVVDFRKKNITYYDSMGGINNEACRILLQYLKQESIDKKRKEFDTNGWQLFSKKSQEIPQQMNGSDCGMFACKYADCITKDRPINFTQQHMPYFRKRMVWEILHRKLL
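Test system: recombinant human SENP1 catalytic domain, His6-tagged / Medium: pH 8 Tris buffer with EDTA, NaCl, BME, BSA, NP40, catalase / Also added: SUMO1 FRET substrate flanked by Cypet and Ypet, 25 nM / Times: 50 min reaction at room temperature / Signal: FRET, CFP and YFP emission / Control set: no-enzyme low control and enzyme-plus-DMSO high control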
SENP8 block-2 – blocks human SENP8 cleavage of Nedd8 substrate; 360,000 tested, 0.64% active; inhibition, % at 20 µM; recombinant SENP8, Nedd8 substrate fluorescence; Q96LD8; AID 602440; in the data active = inhibition mostly above about 40%, no sharp cut-off; inactive = mostly below about 27%
SENP8 confirm – human SENP8 inhibition, confirmed. inhibition, % at 12.5 µM. 6,200 tested, 40% active. Recombinant SENP8, Z-RLRGG-aminoluciferin luminescence, 60 min. shares compounds with SENP7 block;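 active = mean inhibition across replicates above about 50%, limit read from the data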
SENP6 confirm – confirmation of human SENP6 protease inhibitors; inhibition, % at 12.5 µM; shares compounds with SENP7 block; 6,200 tested, 58% active; recombinant SENP6, Z-RLRGG-aminoluciferin luminescence
SENP7 conf – confirmation of human SENP7 protease inhibitors. recombinant SENP7, Z-RLRGG-aminoluciferin luminescence, 40 min. 6,200 tested, 69% active. inhibition, % at 12.5 µM. AID 488917. shares compounds with SENP7 block
Casp3 select – caspase-3 inhibition (SENP selectivity assay) | 6,200 tested, 60% active | purified caspase-3, Z-DEVD-aminoluciferin luminescence, 60 min | inhibition, % at 12.5 µM | shares compounds with SENP7 block | AID 488918;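 active = mean inhibition above about 50%, limit read from the data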;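 also: plate controls were enzyme with DMSO for no effect and wells without caspase-3 for full effect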
SENP luc ctr – interferes with luciferase luminescence in SENP counter-screen | shares compounds with SENP7 block | Pre-incubated SENP8/Z-RLRGG-aminoluciferin, luciferase luminescence interference | inhibition, % at 12.5 µM | 6,200 tested, 39% active | AID 488919;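 active = mean inhibition above about 50% when retested at one dose, limit read from the data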;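 also: plate controls were DMSO wells with completed reaction for no effect and substrate without enzyme for full effect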
Numbers without * were called inactive; i = inactive; · = no result given. Sampled rows, rich in hits. Any-hit rate of the full collection: about 2.5%.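 The calls were made as follows, unless noted: active = mean inhibition above about 50% in the one-dose retest (limit read from the data); inactive = the rest.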

SMILES	SENP8 block-1	SENP6 inh	SENP7 block	SENP1 FRET inh	SENP8 block-2	SENP8 confirm	SENP6 confirm	SENP7 conf	Casp3 select	SENP luc ctr
COc1ccc(/C=C2\Oc3ccccc3C2=O)cc1	92.3*	92.7*	97.1*	0.3	-472.9	4.9	94.4*	101.0*	93.9*	87.9*
CCOC(=O)CNc1ccc2c(c1)OCO2	4.1	58.5*	-0.6	-8.6	1.1	12.6	12.3	7.7	2.1	-3.0
CNc1ccc(-c2cccc(CO)c2)cn1	·	·	·	3.8	-496.3	·	·	·	·	·
c1ccc(SCc2nc3ccccc3s2)nc1	44.8	60.0*	48.9	-35.9	-5.6	64.1*	61.1*	86.4*	66.2*	57.3*
CC1=C(C(=O)N(C)C)CC(CC(=O)NCCCN(C)C)C(=O)N1Cc1ccccc1 (centres undefined)	·	·	·	-2.5	1.9	·	·	·	·	·
COc1ccc2cc3cc(C(=O)NC4CC4)sc3nc2c1	71.3*	90.3*	85.2*	-0.2	-400.9	5.5	81.3*	98.6*	92.9*	13.3
O=C(Nc1ccc2c(c1)OCCO2)c1cnc2ccccn2c1=O	29.1	57.5*	5.7	-0.7	12.1	10.7	-0.7	9.8	39.2	6.0
c1cc(-c2cccs2)nc(-c2cccs2)c1	2.6	-6.4	0.2	2.8	12.9	·	·	·	·	·
CCCCCCN1CCN(C2CN(Cc3cn(Cc4cccc(C(F)(F)F)c4)nn3)S(=O)(=O)C2)CC1 (centres undefined)	·	·	·	-7.1	14.4	·	·	·	·	·
COc1ccc(-c2nnn(CC(=O)NCCc3c[nH]c4ccccc34)n2)cc1OC	4.3	4.6	-0.4	1.5	15.7	·	·	·	·	·
Cc1ccnc(NC(=O)c2cc3cc(F)ccc3s2)c1	73.1*	87.1*	73.1*	-0.9	-65.6	78.8*	78.2*	94.8*	72.6*	59.6*
O=[N+]([O-])c1ccccc1N/N=C/c1ccccc1	61.1*	63.5*	95.1*	2.7	20.4	22.5	21.0	11.3	25.8	-2.7
CC(=O)Nc1ccc(-c2cn3ccsc3n2)cc1	-15.1	-6.1	12.0	0.3	-5.1	·	·	·	·	·
COc1ccc(-n2nc3ccc(N)cc3n2)cc1	·	·	·	-42.5	i	·	·	·	·	·
N#Cc1ccc(C(=O)Nc2ccc3ccccc3c2)cc1	22.3	28.7	71.6*	-1.6	-8.4	32.1	37.1	81.3*	58.8*	4.6
Oc1ccc(NCc2cccc(OCc3ccccc3)c2)cc1	-7.1	68.8*	-0.2	4.6	43.3*	-30.0	-24.1	-7.1	-4.1	5.7
COc1ccccc1Nc1nc(-c2sc(NC(=O)c3ccccc3)nc2C)cs1	21.9	33.5	10.5	-23.2	-199.6	·	·	·	·	·
CCN(CC)S(=O)(=O)c1cc(C(=O)NC2CCCCC2)ccc1C	-0.5	8.9	7.6	1.2	14.1	·	·	·	·	·
CCc1ccc2oc(-c3ccc(NC(C)=O)cc3)nc2c1	72.4*	75.1*	78.1*	1.1	-446.0	43.7	78.8*	95.9*	32.7	17.7
O=c1c2ccccc2oc2ccc(-c3ccc4[nH]ccc4c3)cc12	43.8	53.4*	47.6	-1.1	-81.3	16.7	36.5	57.1*	18.2	16.8
CSc1nc(O)c(N=Nc2ccc(F)cc2F)c(=O)[nH]1	81.3*	91.1*	87.0*	3.6	16.3	83.2*	86.4*	95.7*	93.1*	53.3*
COc1ccc(OC)c(S(=O)(=O)Nc2ccc3c(c2)OCCO3)c1	·	·	·	0.5	10.3	·	·	·	·	·
Cc1ccc(Nc2nc(N)nc(N)c2N=O)cc1C	·	·	·	2.6	24.9	·	·	·	·	·
N/C(=N\OC(=O)c1ccc2c(c1)OCO2)c1cccc(Br)c1	96.2*	94.7*	97.5*	-0.7	-1.4	96.8*	97.9*	102.3*	96.6*	51.0*
